Measured values taken from PMC9041111 (RSC Advances, 2021).
Each block holds one compound with its values, some of them ahead of it.

How the values were obtained:
KCa3.1 channel = KCa3.1 channel (Homo sapiens, UniProt O15554); assay: whole-cell patch clamp on A549-3R cells, 1-EBIO activated KCa3.1 current; format: cell-based
[1] = in vitro metabolism with mouse liver microsomes and NADPH, LC-MS/MS; format: in vitro ADME; details: mouse liver microsomes, NADPH, 37 °C, 90 min
In short: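 The non-radioactive fluorinated reference compound was incubated with mouse liver microsomes and NADPH at 37 °C for 90 min. The reaction was stopped with CH3CN/CH3OH (1:1), cooled and centrifuged to remove protein. The supernatant was analysed by ESI LC-MS/MS (qToF). The metabolite was assigned from the accurate m/z of the [M + H]+ ion against the calculated exact mass.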

[2] = chemical stability under 18F-labelling conditions; format: physicochemical; details: 10 min, DMF

KCa3.1 channel, sequence (O15554 whole entry): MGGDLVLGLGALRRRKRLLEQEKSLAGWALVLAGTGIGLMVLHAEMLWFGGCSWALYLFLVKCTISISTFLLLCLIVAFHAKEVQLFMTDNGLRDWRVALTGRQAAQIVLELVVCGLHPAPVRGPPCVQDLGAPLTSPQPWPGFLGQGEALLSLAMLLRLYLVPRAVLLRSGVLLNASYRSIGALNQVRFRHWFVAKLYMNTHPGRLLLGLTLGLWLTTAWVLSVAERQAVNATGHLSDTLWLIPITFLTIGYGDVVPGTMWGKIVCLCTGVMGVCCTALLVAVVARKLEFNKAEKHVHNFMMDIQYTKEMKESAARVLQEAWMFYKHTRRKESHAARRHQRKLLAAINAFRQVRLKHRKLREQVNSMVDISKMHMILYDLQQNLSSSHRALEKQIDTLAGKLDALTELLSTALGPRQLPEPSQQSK

effect on current (current density) in patch clamp (KCa3.1 channel; 1-EBIO 50 μM, applied 2-5 min, n = 5): increased outward current
Structure (SMILES): CCn1c(=O)[nH]c2ccccc21 [1-EBIO, 1-ethyl-2-benzimidazolone]

effect on 1-EBIO activated KCa3.1 mediated current (KCa3.1 channel; 28 at 10 μM after 1-EBIO 50 μM, n = 5): reduced ionic current
main metabolite [1]: phenol 9
Structure (SMILES): NC(=O)C(c1ccccc1)(c1ccc(F)cc1)c1ccc(OCCF)cc1 (centres unmarked) [compound 28]

effect on 1-EBIO activated KCa3.1 mediated current (KCa3.1 channel; senicapoc 1 μM, applied consecutively after 28, n = 5): complete inhibition
Stability (TLC) ([2]; (NH4)2C2O4 (5 eq.), 90 °C): Stable
Stability (TLC) ([2]; (NH4)2C2O4 (5 eq.), 110 °C): Stable
Stability (TLC) ([2]; (NH4)2C2O4 (5 eq.), 130 °C): Stable
Stability (TLC) ([2]; K2CO3 (5 eq.), 90 °C): Partial decomposition
Stability (TLC) ([2]; K2CO3 (5 eq.), 110 °C): Partial decomposition
Stability (TLC) ([2]; K2CO3 (5 eq.), 130 °C): Complete decomposition
Stability (TLC) ([2]; TBAF (5 eq.), 90 °C): Complete decomposition
Stability (TLC) ([2]; TBAF (5 eq.), 110 °C): Complete decomposition
Stability (TLC) ([2]; TBAF (5 eq.), 130 °C): Complete decomposition
Stability (TLC) ([2]; no base, 130 °C): Stable
Structure (SMILES): NC(=O)C(c1ccccc1)(c1ccc(F)cc1)c1ccc(F)cc1 [senicapoc]
